These results are taken from ChEMBL document CHEMBL1127501, “TcO(PnA.O-1-(2-nitroimidazole)) [BMS-181321], a new technetium-containing nitroimidazole complex for imaging hypoxia: synthesis, characterization, and xanthine oxidase-catalyzed reduction” (J Med Chem, 1994).

Series [1] deals with Xanthine dehydrogenase/oxidase (Bos taurus, UniProt P80457). In words: Reaction rate was evaluated for the compound with hypoxanthine as reducing substrate in 5% DMF expressed as nM/min/unit XOD.
For series [2], the system named is xanthine oxidase. In words: (§1) Half life for the nitro group loss in xanthine oxidase enzyme assay in 5%DMF at 0.1 mM.
The nature of series [3]: Half life for the nitro group loss in xanthime oxidase enzyme assay in 5%DMF with no enzyme control at 0.1 mM; No reaction seen. The conditions noted are these: 100 µM. It counts as ADME.
Series [4] is described as follows: Half life for the nitro group loss in xanthime oxidase enzyme assay in 5%DMF with no hypoxanthine control at 0.1 mM; No reaction seen. It counts as ADME. The conditions noted are these: 100 µM.
A short description of series [5]: as §1. The conditions noted are these: 100 µM. It counts as ADME. Summed up:
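Nitro compound at 100 µM with 4 mM hypoxanthine and 0.2 units/mL cow milk xanthine oxidase, in 0.1 M phosphate/EDTA pH 7.4 containing 5% DMF. Solutions were argon-deoxygenated before the enzyme was injected by gas-tight syringe. Loss of the 326 nm nitroimidazole absorbance was followed by UV/vis, and the half-life derived from the time course.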

The test system of series [6] is xanthine oxidase. In words: Half life for the nitro group loss in xanthine oxidase enzyme assay in 0.2%DMF at 0.1 mM. The class given is ADME. Summed up:
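Anaerobic assay in argon-purged, septum-sealed cuvette: 100 µM nitro compound, 4 mM hypoxanthine, 0.2 units/mL bovine milk xanthine oxidase, 0.1 M phosphate/EDTA pH 7.4, 0.2% DMF final. Nitro absorbance at 326 nm read every 5 min and converted to concentration. Half-life taken from plots of log[% remaining] vs time.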

The nature of series [7]: Half life for the nitro group loss in xanthine oxidase enzyme assay in 5 %DMF at 0.1 mM; No rection seen. It counts as ADME. As to conditions: 100 µM; call rule not given here.

Sequence of Xanthine dehydrogenase/oxidase (P80457 whole entry): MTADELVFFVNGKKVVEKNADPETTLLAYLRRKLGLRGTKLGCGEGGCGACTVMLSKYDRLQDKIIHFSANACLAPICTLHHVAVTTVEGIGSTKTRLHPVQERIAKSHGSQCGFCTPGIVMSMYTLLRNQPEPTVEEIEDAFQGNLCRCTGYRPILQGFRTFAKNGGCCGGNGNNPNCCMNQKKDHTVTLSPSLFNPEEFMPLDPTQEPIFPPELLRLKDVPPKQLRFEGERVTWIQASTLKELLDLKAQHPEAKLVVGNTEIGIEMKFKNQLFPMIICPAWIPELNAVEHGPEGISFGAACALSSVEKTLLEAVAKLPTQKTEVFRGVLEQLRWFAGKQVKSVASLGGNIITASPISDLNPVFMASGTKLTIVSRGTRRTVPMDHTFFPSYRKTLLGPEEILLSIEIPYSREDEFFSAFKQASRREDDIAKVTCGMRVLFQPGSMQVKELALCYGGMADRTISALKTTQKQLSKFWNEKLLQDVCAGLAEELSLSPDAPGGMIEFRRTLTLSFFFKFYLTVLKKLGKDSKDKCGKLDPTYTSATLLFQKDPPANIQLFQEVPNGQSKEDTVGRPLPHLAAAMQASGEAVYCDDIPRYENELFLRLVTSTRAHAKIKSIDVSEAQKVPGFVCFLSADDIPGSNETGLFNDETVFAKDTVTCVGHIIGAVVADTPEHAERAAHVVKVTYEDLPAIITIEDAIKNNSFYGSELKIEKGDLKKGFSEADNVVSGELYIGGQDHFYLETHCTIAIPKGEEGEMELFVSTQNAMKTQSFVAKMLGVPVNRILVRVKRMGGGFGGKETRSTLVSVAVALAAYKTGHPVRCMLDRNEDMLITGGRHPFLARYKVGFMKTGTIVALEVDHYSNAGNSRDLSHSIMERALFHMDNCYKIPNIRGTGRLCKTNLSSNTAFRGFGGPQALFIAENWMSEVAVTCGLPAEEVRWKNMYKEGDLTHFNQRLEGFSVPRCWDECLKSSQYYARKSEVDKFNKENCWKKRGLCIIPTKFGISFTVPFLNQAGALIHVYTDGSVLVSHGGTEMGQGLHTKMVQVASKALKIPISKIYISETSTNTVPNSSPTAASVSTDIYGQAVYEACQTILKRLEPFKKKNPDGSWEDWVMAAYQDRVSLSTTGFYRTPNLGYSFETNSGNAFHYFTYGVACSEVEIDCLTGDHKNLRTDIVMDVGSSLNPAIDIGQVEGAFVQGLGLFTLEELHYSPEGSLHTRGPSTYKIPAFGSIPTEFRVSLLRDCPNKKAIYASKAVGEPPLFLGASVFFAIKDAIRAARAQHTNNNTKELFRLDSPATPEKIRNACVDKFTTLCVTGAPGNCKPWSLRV

As usually defined, the half-life is how long it takes for the measured level to halve. A lower half-life goes with rapid decline. `COCC(O)Cn1ccnc1[N+](=O)[O-]` (stereo not drawn) [MISONIDAZOLE]: the Rate in series [1] is 3.7 nM min-1 (unit XOD)-1. Moreover, in the series on xanthine oxidase [2], the half-life at 100 µM was found to be 1 h.
Regarding TcO(PnA.O-1-(2-nitroimidazole)), the T1/2 result is “Not Active” in series [3], “Not Active” in series [4] and 2 h in series [5]. The Rate in series [1] is 1.5 nM min-1 (unit XOD)-1.
Regarding `Cc1ncc([N+](=O)[O-])n1CCO` [METRONIDAZOLE], in the series with xanthine oxidase [6], the half-life at 100 µM is greater than 20 h.
Take TCO(PNAO): in series [7], the T1/2 entry was “Not Active”.
